According to ChEMBL document CHEMBL1124180, “Asymmetric synthesis and properties of the enantiomers of the antibacterial agent 7-(3-aminopyrrolidin-1-yl)-1-(2,4-difluorophenyl)-1,4-dihydro-6- fluoro-4-oxo-1,8-naphthyridine-3-carboxylic acid hydrochloride” (J Med Chem, 1988):

Legend:
[1] = Solubility in aqueous media urine, pH 5.1; assay type: physicochemical; conditions: read-out: S
[2] = system: Providencia stuartii; assay: In vitro activity against Providencia stuartii (CMX 640); assay type: functional
How it was run: (§1)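 MIC determined by agar dilution on brain-heart infusion agar under aerobic conditions.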

[3] = system: Escherichia coli; assay: In vitro activity against Escherichia coli (SS).; assay type: functional
How it was run: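 MIC for aerobic bacteria, measured on brain-heart infusion agar.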

[4] = system: Peptoniphilus asaccharolyticus; assay: In vitro activity against Peptococcus asaccharolyticus (ATCC 14963).; assay type: functional
How it was run: (§2)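 MIC determined under anaerobic conditions on Wilkins-Chalgren agar.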

[5] = system: Clostridioides difficile; assay: In vitro activity against Clostridium difficile (ATCC 17857); assay type: functional
[6] = system: Bacteroides fragilis; assay: In vitro activity against Bacteroides fragilis (SFM2975-7); assay type: functional; how it was run: as §2
[7] = system: Mus musculus; assay: In vivo activity against Pseudomonas aeruginosa A5007 (100X LD50), administered sc( each compound tested at 3 doses with 10 animals); assay type: functional
How it was run: (§3)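 Mice were challenged intraperitoneally with the organism. The compound was given subcutaneously as a total dose split into equal portions at 1 and 5 h post-infection. Three doses were used, with 10 animals per dose.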

[8] = system: Bacteroides fragilis; assay: In vitro activity against Bacteroides fragilis (105AT25285); assay type: functional; how it was run: as §2
[9] = Solubility in aqueous media 0.15 N sulfate, pH 5.4; assay type: physicochemical; conditions: read-out: S
[10] = system: Staphylococcus aureus; assay: In vitro activity against Staphylococcus aureus(45); assay type: functional; how it was run: as §1
[11] = system: Pseudomonas aeruginosa; assay: In vitro activity against Pseudomonas aeruginosa (K799/WT).; assay type: functional; how it was run: as §1
[12] = system: Streptococcus agalactiae; assay: In vitro activity against Streptococcus agalactiae (CMX 508).; assay type: functional; how it was run: as §1
[13] = system: Bacteroides fragilis; assay: In vitro activity against Bacteroides fragilis (784); assay type: functional; how it was run: as §2
[14] = system: Veillonella parvula; assay: In vitro activity against Veillonella parvula (ATCC 10790); assay type: functional
How it was run: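 Anaerobic MICs measured by agar dilution on Wilkins-Chalgren agar.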

[15] = system: Mus musculus; assay: In vivo activity against Escherichia coli Juhl(100X LD50), when administered po(each compound tested at 3 doses with 10 animals); assay type: functional
How it was run: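 Mice were challenged intraperitoneally with the organism. The compound was given orally as a total dose split into equal portions at 1 and 5 h post-infection. Three doses were used, with 10 animals per dose.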

[16] = system: Mus musculus; assay: In vivo activity against Staphylococcus aureus NCTC 10649, administered sc ( each compound tested at 3 doses with 10 animals); assay type: functional; how it was run: as §3
[17] = system: Micrococcus luteus; assay: In vitro activity against Micrococcus luteus (ATCC 4698); assay type: functional; how it was run: as §1
[18] = system: Bacteroides fragilis; assay: In vitro activity against Bacteroides fragilis (UC-2); assay type: functional; how it was run: as §2
[19] = system: Fusobacterium; assay: In vitro activity against Fusobacterium sp.(GS-10); assay type: functional; how it was run: as §2
[20] = system: Acinetobacter sp.; assay: In vitro activity against Acinetobacter sp.(CMX 669).; assay type: functional; how it was run: as §1
[21] = system: Staphylococcus epidermidis; assay: In vitro activity against Staphylococcus epidermidis (3519); assay type: functional; how it was run: as §1
[22] = system: Staphylococcus aureus; assay: In vitro activity against Staphylococcus aureus(ATCC 6538P); assay type: functional; how it was run: as §1
[23] = system: Phocaeicola vulgatus; assay: In vitro activity against Bacteroides vulgatus(SFBC 2375); assay type: functional; how it was run: as §2
[24] = system: Thomasclavelia ramosa; assay: In vitro activity against Clostridium romosum (7); assay type: functional
[25] = system: Pseudomonas aeruginosa; assay: In vitro activity against Pseudomonas aeruginosa (BMH10); assay type: functional; how it was run: as §1
[26] = system: Micrococcus luteus; assay: In vitro activity against Micrococcus luteus (ATCC 9341); assay type: functional; how it was run: as §1
[27] = Solubility in aqueous media 0.15 N phosphate, pH 5.6; assay type: physicochemical; conditions: read-out: S
[28] = system: Peptostreptococcus sp.; assay: In vitro activity against Peptostreptococcus sp.(TB-11); assay type: functional, peptostreptococcus s
How it was run: (§4)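 MIC for anaerobic bacteria, measured on Wilkins-Chalgren agar.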

[29] = system: Klebsiella aerogenes; assay: In vitro activity against Enterobacter aerogenes (ATCC 13048).; assay type: functional; how it was run: as §1
[30] = system: Clostridium perfringens; assay: In vitro activity against Clostridium perfringens (SFBC 2026); assay type: functional; how it was run: as §4
[31] = system: Staphylococcus aureus; assay: In vitro activity against Staphylococcus aureus(CMX 686B); assay type: functional; how it was run: as §1
[32] = system: Finegoldia magna; assay: In vitro activity against Peptococcus magnus (ATCC 29328); assay type: functional; how it was run: as §2
[33] = system: Staphylococcus aureus; assay: In vitro activity against Staphylococcus aureus(CMX 553); assay type: functional; how it was run: as §1
[34] = system: Streptococcus pyogenes; assay: In vitro activity against Streptococcus pyogenes(930 CONST).; assay type: functional; how it was run: as §1
[35] = system: Pseudomonas aeruginosa; assay: In vitro activity against Pseudomonas aeruginosa (A5007).; assay type: functional; how it was run: as §1
[36] = system: Parvimonas micra; assay: In vitro activity against Peptostreptococcus micros (ATCC 33270); assay type: functional; how it was run: as §2
[37] = system: Bacteroides fragilis; assay: In vitro activity against Bacteroides fragilis (SFM2929-1); assay type: functional; how it was run: as §2
[38] = system: Peptostreptococcus anaerobius; assay: In vitro activity against Peptostreptococcus anaerobius (ATCC 27337); assay type: functional; how it was run: as §2

`Cl.N[C@H]1CCN(c2nc3c(cc2F)c(=O)c(C(=O)O)cn3-c2ccc(F)cc2F)C1` gave a solubility [1] of 32.4 µg/mL, an MIC [2] of 1.56 µg/mL and an MIC [3] of 0.002 µg/mL. The MIC [4] was 0.12 µg/mL, the MIC [5] was 1 µg/mL and the MIC [6] was 0.5 µg/mL. For the same molecule, the ED50 [7] was 19.1 mg/kg, the MIC [8] was 0.25 µg/mL and the solubility [9] was 8.7 µg/mL. The MIC [10] was 0.1 µg/mL, the MIC [11] was 0.1 µg/mL and the MIC [12] was 0.2 µg/mL. It also gave an MIC [13] of 0.25 µg/mL, an MIC [14] of 0.25 µg/mL and an ED50 [15] of 0.8 mg/kg. For the same molecule, the ED50 [16] was 0.4 mg/kg, the MIC [17] was 0.78 µg/mL and the MIC [18] was 0.25 µg/mL. It also gave an MIC [19] of 0.25 µg/mL, an MIC [20] of 0.05 µg/mL and an MIC [21] of 0.05 µg/mL. The MIC [22] was 0.02 µg/mL, the MIC [23] was 0.25 µg/mL and the MIC [24] was 0.5 µg/mL. For the same molecule, the MIC [25] was 0.05 µg/mL, the MIC [26] was 0.78 µg/mL and the solubility [27] was 4.3 µg/mL. It also gave an MIC [28] of 0.25 µg/mL, an MIC [29] of 0.05 µg/mL and an MIC [30] of 0.12 µg/mL. For the same molecule, the MIC [31] was 0.05 µg/mL, the MIC [32] was 0.06 µg/mL and the MIC [33] was 0.05 µg/mL. It also gave an MIC [34] of 0.1 µg/mL, an MIC [35] of 0.1 µg/mL and an MIC [36] of 0.06 µg/mL. For the same molecule, the MIC [37] was 0.25 µg/mL and the MIC [38] was 0.12 µg/mL.
